Data taken from ChEMBL document CHEMBL4041511, “Synthesis of coumaperine derivatives: Their NF-κB inhibitory effect, inhibition of cell migration and their cytotoxic activity” (Eur J Med Chem, 2017).
Values after ≈ are worked out from the molar mass of the structure shown. Active and inactive are the calls of the source. No cut-off for these calls is given here.

Legend:
L-428 [1] = assay: Inhibition of RelB protein expression in nuclear fractions of human L428 cells at 10 to 40 ug/ml after 2 hrs by Western method; type: functional, cell-based
How it was run: (§1)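 10 x 10^6 L428 cells per sample exposed 2 h to various concentrations or DMSO. Cytosolic and nuclear fractions prepared by hypotonic lysis, needle shearing and high-salt nuclear extraction. 40 µg protein (Bradford) run on 10% SDS-PAGE, immunoblotted for p50, p65, RelB; β-actin and Lamin B loading controls; ECL detection. At least three independent experiments.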

Homo sapiens [2] = organism: Homo sapiens; assay: Inhibition of NF-kappaB in human L428 cells after 2 hrs by luciferase reporter gene assay; type: cell-based
How it was run: (§2)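 L428 cells stably carrying NF-κB-luciferase reporter (kept in 500 µg/ml G418), 10⁶ per well in 1 ml medium with DMSO solvent and compound (10-50 μg/ml) for 2 h, triplicate wells. Lysates assayed for luciferase, luminescence normalized to Bradford protein. Solvent control = 100%; Nuphar extract positive control; mean and SD of three independent experiments.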

Homo sapiens [3] = organism: Homo sapiens; assay: Inhibition of NF-kappaB in human L428 cells at 10 ug/ml after 2 hrs by luciferase reporter gene assay relative to control; type: cell-based; how it was run: as §2
A549 [4] = assay: Anti-migratory activity against human A549 cells assessed as reduction in wound closure at 10 ug/ml after 48 hrs by wound scratch assay; type: functional, cell-based
How it was run: (§3)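 A549 cells seeded in 6-well plates without compound; after monolayer formed (24 h), compound or DMSO vehicle added and monolayer scratched. Wound closure recorded after 48 h; concentrations 2-10 μg/ml. Representative of three independent experiments.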

L-428 [5] = assay: Inhibition of NFkappaB p50 subunit expression in nuclear fractions of human L428 cells at 10 to 40 ug/ml after 2 hrs by Western method; type: functional, cell-based; how it was run: as §1
L-428 [6] = assay: Inhibition of RelB protein expression in cytosolic fractions of human L428 cells at 10 to 40 ug/ml after 2 hrs by Western method; type: functional, cell-based; how it was run: as §1
Homo sapiens [7] = organism: Homo sapiens; assay: Inhibition of NF-kappaB in human L428 cells at 20 ug/ml after 2 hrs by luciferase reporter gene assay relative to control; type: cell-based; how it was run: as §2
Homo sapiens [8] = organism: Homo sapiens; assay: Inhibition of NF-kappaB in human L428 cells at 40 ug/ml after 2 hrs by luciferase reporter gene assay relative to control; type: cell-based; how it was run: as §2
L-428 [9] = assay: Cytotoxicity against human L428 cells assessed as reduction in cell viability after 48 hrs by XTT assay; type: functional, cell-based; settings: for IC50: L-428, 48 h
How it was run: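 L428 Hodgkin's lymphoma cells (RPMI 1640; lack IκBα, constitutive NF-κB), 3 x 10^4 per well in 200 µl, treated with graded concentrations for 48 h at 37 °C in triplicate. XTT added for 4 h at 37 °C, absorbance read at 450 nm. Control = 100% survival; mean and SD of three independent experiments.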

Homo sapiens [10] = organism: Homo sapiens; assay: Inhibition of NF-kappaB in human L428 cells at 50 ug/ml after 2 hrs by luciferase reporter gene assay relative to control; type: cell-based; how it was run: as §2
L-428 [11] = assay: Inhibition of NFkappaB p65 subunit expression in cytosolic fractions of human L428 cells at 10 to 40 ug/ml after 2 hrs by Western method; type: functional, cell-based; how it was run: as §1
A549 [12] = assay: Cytotoxicity against human A549 cells assessed as reduction in cell viability after 48 hrs by XTT assay; type: functional, cell-based; settings: A549, 48 h
How it was run: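 A549 cells (DMEM, 10% heat-inactivated FBS, L-glutamine, Pen-Strep), 3 x 10^4 per well, left 24 h to form monolayer, then exposed to graded concentrations for 48 h in triplicate. XTT added, further 4 h at 37 °C, absorbance at 450 nm. Untreated control = 100% survival; mean and SD of three independent experiments.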

Homo sapiens [13] = organism: Homo sapiens; assay: Inhibition of NF-kappaB in human L428 cells at 30 ug/ml after 2 hrs by luciferase reporter gene assay relative to control; type: cell-based; how it was run: as §2
L-428 [14] = assay: Inhibition of NFkappaB p65 subunit expression in nuclear fractions of human L428 cells at 10 to 40 ug/ml after 2 hrs by Western method; type: functional, cell-based; how it was run: as §1
L-428 [15] = assay: Inhibition of NFkappaB p50 subunit expression in cytosolic fractions of human L428 cells at 10 to 40 ug/ml after 2 hrs by Western method; type: functional, cell-based; how it was run: as §1
Mus musculus = organism: Mus musculus; assay: Inhibition of LPS-induced NFkappaB activation in mouse RAW264.7 cells at 100 ug/ml after 24 hrs by luciferase reporter gene assay relative to control; type: cell-based
Homo sapiens [16] = organism: Homo sapiens; assay: Inhibition of IL-1beta-induced NFkappaB activation in human OA chondrocytes at 100 ug/ml after 24 hrs by luciferase reporter gene assay relative to control; type: cell-based
[17] = biological target: Transcription factor p65 (Homo sapiens) (UniProt Q04206); assay: Inhibition of NFkappaB p65 subunit in human L428 cells assessed as depletion of p65 subunit from nucleus after 2 hrs by DAPI staining based confocal microscopic method; type: cell-based
Chain of Transcription factor p65 (Homo sapiens) (Q04206 whole entry): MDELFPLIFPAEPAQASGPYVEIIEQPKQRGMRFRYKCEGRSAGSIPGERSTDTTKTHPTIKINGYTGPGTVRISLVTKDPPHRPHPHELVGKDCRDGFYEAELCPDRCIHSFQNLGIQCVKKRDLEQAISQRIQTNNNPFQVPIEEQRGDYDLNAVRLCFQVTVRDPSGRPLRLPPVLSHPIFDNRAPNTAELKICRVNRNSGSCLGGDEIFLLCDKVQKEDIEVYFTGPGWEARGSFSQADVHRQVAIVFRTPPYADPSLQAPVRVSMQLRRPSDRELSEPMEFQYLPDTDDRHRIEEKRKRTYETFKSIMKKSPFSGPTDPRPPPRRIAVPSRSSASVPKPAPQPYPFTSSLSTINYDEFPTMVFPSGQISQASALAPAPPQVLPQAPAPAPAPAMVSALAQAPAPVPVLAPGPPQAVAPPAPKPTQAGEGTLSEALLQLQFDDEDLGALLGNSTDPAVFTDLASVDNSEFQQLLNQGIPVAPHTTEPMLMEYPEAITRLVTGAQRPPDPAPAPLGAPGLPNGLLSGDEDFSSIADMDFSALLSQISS
How it was run: (§4)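 L428 cells incubated 2 h at 37 °C with compound at 10 or 30 μg/ml, cytocentrifuged (900 rpm, 5 min), fixed in 8% formalin 20 min. Separate staining with anti-p65 or anti-p50 plus fluorescent secondary antibodies; nuclei stained with DAPI. Nuclear localization imaged by confocal microscopy.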

L-428 [18] = assay: Inhibition of NFkappaB p50 subunit expression in cytosolic fractions of human L428 cells after 2 hrs by Western method; type: functional, cell-based; how it was run: as §1
Homo sapiens [19] = organism: Homo sapiens; assay: Inhibition of NFkappaB p50 subunit in human L428 cells assessed as depletion of […] subunit from nucleus after 2 hrs by DAPI staining based confocal microscopic method; type: cell-based; how it was run: as §4
L-428 [20] = assay: Inhibition of NFkappaB p50 subunit expression in nuclear fractions of human L428 cells after 2 hrs by Western method; type: functional, cell-based; how it was run: as §1
A549 [21] = assay: Anti-migratory activity against human A549 cells assessed as reduction in wound closure at 5 ug/ml after 48 hrs by wound scratch assay; type: functional, cell-based; how it was run: as §3
L-428 [22] = assay: Inhibition of NFkappaB p65 subunit expression in nuclear fractions of human L428 cells after 2 hrs by Western method; type: functional, cell-based; how it was run: as §1
L-428 [23] = assay: Inhibition of NFkappaB p65 subunit expression in cytosolic fractions of human L428 cells after 2 hrs by Western method; type: functional, cell-based; how it was run: as §1
L-428 [24] = assay: Inhibition of RelB protein expression in cytosolic fractions of human L428 cells at 5 to 30 ug/ml after 2 hrs by Western method; type: functional, cell-based; how it was run: as §1
L-428 [25] = assay: Inhibition of RelB protein expression in nuclear fractions of human L428 cells at 5 to 30 ug/ml after 2 hrs by Western method; type: functional, cell-based; how it was run: as §1

Row | Compound | inhibition (Homo sapiens [2]) | inhibition (Homo sapiens [3]) | inhibition (Homo sapiens [7]) | inhibition (Homo sapiens [8]) | inhibition (Homo sapiens [10]) | inhibition (Homo sapiens [13]) | other results
1 | CN(C)c1ccc(/C=C/C=C/C(=O)N2CCCCC2)cc1 | Dose-dependent effect | 95.5% | 96.6% | 97.7% | 97.9% | 97.3% | inhibition (L-428 [1]): inactive; Activity (A549 [4]): Active; inhibition (L-428 [5]): inactive; inhibition (L-428 [6]): inactive; Activity (L-428 [9]): Dose-dependent effect; IC50 (L-428 [9]): 0.39 µg/mL (≈ 1.37 µM); inhibition (L-428 [11]): inactive; IC50 (A549 [12]): 69.1 µg/mL (≈ 243 µM); inhibition (L-428 [14]): inactive; inhibition (L-428 [15]): inactive
2 | O=C(/C=C/C=C/c1ccc2c(c1)OCO2)N1CCCCC1 | Dose-dependent effect | 67.3% | 67.5% | 86.6% | 90.2% | 85.1% | inhibition (Mus musculus): 75%; inhibition (Homo sapiens [16]): 90%
3 | O=C(/C=C/C=C/c1ccc(O)cc1)N1CCCCC1 | Dose-dependent effect | 68.4% | 79.6% | 91.5% | 92.2% | 89.8% | –
4 | CN(C)c1ccc(/C=C/C=C/C=C/C(=O)N2CCCCC2)cc1 | Dose-dependent effect | 37.2% | 56.2% | 57.2% | 59.9% | 56.8% | –
5 | COc1ccc(/C=C/C=C/C(=O)N2CCCCC2)cc1OC | Dose-dependent effect | 43.4% | 67.5% | 78.9% | 80.1% | 73.9% | –
6 | COc1cc(/C=C/C=C/C(=O)N2CCCCC2)cc(OC)c1OC | Dose-dependent effect | 34.1% | 44.6% | 56.9% | 59.8% | 53.1% | –
7 | O=C(/C=C/C=C/C=C/c1ccc2c(c1)OCO2)N1CCCCC1 | Dose-dependent effect | 34% | 56.6% | 71% | 71.2% | 65.8% | –
8 | COc1ccc(/C=C/C=C/C=C/C(=O)N2CCCCC2)cc1 | Dose-dependent effect | 26.4% | 34% | 50.7% | 51.8% | 44.8% | –
9 | CC(=O)Oc1ccc(/C=C/C=C/C(=O)N2CCCCC2)cc1 | Dose-dependent effect | 70.3% | 71.4% | 78.1% | 80.1% | 75.3% | –
10 | COc1ccc(/C=C/C=C/C(=O)N2CCCCC2)cc1 | Dose-dependent effect | 69.7% | 76.3% | 86.9% | 89.9% | 77.2% | inhibition (L-428 [1]): inactive; inhibition (L-428 [6]): inactive; inhibition [17]: Dose-dependent effect; inhibition (L-428 [18]): Dose-dependent effect; inhibition (Homo sapiens [19]): Dose-dependent effect; Activity (L-428 [9]): Dose-dependent effect; IC50 (L-428 [9]): 16.8 µg/mL (≈ 62.1 µM); inhibition (L-428 [20]): Dose-dependent effect; Activity (A549 [21]): Active; IC50 (A549 [12]): 63.2 µg/mL (≈ 233 µM); inhibition (L-428 [22]): Dose-dependent effect; inhibition (L-428 [23]): Dose-dependent effect
11 | COc1ccc(/C=C/C=C/C(=O)N2CCCCC2)c(OC)c1OC | Dose-dependent effect | 39.2% | 52.9% | 59.8% | 62.9% | 59.2% | –
12 | O=C(/C=C/C=C/c1ccc(OC2CCCC2)cc1)N1CCCCC1 | Dose-dependent effect | 57.6% | 61.7% | 69.7% | 72.2% | 63.2% | –
13 | O=C(/C=C/C=C/c1ccccc1)N1CCCCC1 | Dose-dependent effect | 71.9% | 73.9% | 85.9% | 88.2% | 82.2% | inhibition (L-428 [24]): inactive; inhibition [17]: Dose-dependent effect; inhibition (L-428 [18]): Dose-dependent effect; inhibition (Homo sapiens [19]): Dose-dependent effect; Activity (L-428 [9]): Dose-dependent effect; IC50 (L-428 [9]): 43.2 µg/mL (≈ 179 µM); inhibition (L-428 [20]): Dose-dependent effect; Activity (A549 [21]): Active; inhibition (L-428 [25]): inactive; IC50 (A549 [12]): 57.1 µg/mL (≈ 237 µM); inhibition (L-428 [22]): Dose-dependent effect; inhibition (L-428 [23]): Dose-dependent effect
